# ChEMBL document CHEMBL1135879 (J Med Chem, 2002)
# Assays:
# [1] = molecular target: T1, Amine oxidase [flavin-containing] B (Bos taurus, UniProt P56560); test: Inhibition of bovine brain mitochondrial Monoamine oxidase B (MAO-B) compared to toloxatone
# T1 sequence (P56560 whole entry): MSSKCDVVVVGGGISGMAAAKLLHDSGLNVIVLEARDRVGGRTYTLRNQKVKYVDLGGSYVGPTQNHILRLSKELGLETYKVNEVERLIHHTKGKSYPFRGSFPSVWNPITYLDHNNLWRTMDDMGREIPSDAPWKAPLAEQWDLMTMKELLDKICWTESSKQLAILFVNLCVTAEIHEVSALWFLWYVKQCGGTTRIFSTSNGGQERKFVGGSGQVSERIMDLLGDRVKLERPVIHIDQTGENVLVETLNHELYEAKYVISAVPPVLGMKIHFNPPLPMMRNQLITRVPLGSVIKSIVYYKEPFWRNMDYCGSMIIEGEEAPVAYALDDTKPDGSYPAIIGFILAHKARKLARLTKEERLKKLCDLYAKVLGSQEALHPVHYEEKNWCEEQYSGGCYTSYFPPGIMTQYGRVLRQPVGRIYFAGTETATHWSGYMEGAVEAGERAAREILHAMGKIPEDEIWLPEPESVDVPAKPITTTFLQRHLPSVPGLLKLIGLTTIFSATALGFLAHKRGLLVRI
# In short: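 Bovine brain mitochondrial fractions were isolated by the Basford method. To leave MAO-B activity, fractions were preincubated 30 min at 38 °C with 1 μM clorgyline. Inhibitors in DMSO were preincubated 30 min before kynuramine was added, then incubated 30 min more. Fluorimetric read-out was used and Ki values determined.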
# [2] = molecular target: T2, Amine oxidase [flavin-containing] A (Bos taurus, UniProt P21398); test: Inhibition of bovine brain mitochondrial Monoamine oxidase A (MAO-A) compared to toloxatone
# T2 sequence (P21398 whole entry): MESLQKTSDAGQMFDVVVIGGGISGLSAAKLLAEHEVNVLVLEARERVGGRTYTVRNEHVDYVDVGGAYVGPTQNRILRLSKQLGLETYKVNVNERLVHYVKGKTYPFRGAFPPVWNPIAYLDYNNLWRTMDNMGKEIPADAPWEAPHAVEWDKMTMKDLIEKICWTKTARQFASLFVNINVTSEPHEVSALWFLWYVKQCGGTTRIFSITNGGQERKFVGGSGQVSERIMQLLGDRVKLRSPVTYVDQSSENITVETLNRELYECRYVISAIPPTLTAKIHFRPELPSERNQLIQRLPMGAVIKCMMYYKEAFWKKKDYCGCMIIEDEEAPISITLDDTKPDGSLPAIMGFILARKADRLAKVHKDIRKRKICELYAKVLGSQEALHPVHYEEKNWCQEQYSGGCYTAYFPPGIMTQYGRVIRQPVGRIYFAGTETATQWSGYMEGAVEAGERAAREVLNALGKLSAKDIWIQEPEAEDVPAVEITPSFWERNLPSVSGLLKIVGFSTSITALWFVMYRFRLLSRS
# In short: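 Bovine brain mitochondria were isolated by the Basford method. To isolate MAO-A, fractions were preincubated 30 min at 38 °C with 1 μM L-deprenyl. Inhibitors in DMSO were preincubated 30 min, then kynuramine substrate was added, with 30 min further incubation. Product was read fluorimetrically and Ki values derived.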
smiles,measurement,setting,value
O=C1O[C@@H](CO)CN1n1cccc1,Ki,[1],9 µM
same,Ki,[2],0.09 µM
COC[C@@H]1CN(c2ccc(OCC[C@H](O)C(F)(F)F)cc2)C(=O)O1 [(R/R)BEFLOXATONE],Ki,[1],0.22 µM
same,Ki,[2],0.0025 µM
NC[C@H]1CN(n2cccc2)C(=O)O1,Ki,[1],4.4 µM
same,Ki,[2],53 µM
O=C1O[C@@H](CO)CN1n1cccc1.O=C1O[C@H](CO)CN1n1cccc1,Ki,[1],2 µM
same,Ki,[2],0.27 µM
NC[C@@H]1CN(n2cccc2)C(=O)O1,Ki,[1],34 µM
same,Ki,[2],1.2 µM
O=C1O[C@H](CO)CN1n1cccc1,Ki,[1],2 µM
same,Ki,[2],1.2 µM
CN(C)C[C@H]1CN(n2cccc2)C(=O)O1,Ki,[1],140 µM
same,Ki,[2],40 µM
[N-]=[N+]=NC[C@@H]1CN(n2cccc2)C(=O)O1,Ki,[1],24 µM
same,Ki,[2],2.5 µM
COC[C@H]1CN(n2cccc2)C(=O)O1,Ki,[1],50 µM
same,Ki,[2],0.0049 µM
COC[C@@H]1CN(n2cccc2)C(=O)O1,Ki,[1],23 µM
same,Ki,[2],1 µM
[N-]=[N+]=NC[C@H]1CN(n2cccc2)C(=O)O1,Ki,[1],200 µM
same,Ki,[2],0.2 µM
